Data: ChEMBL document CHEMBL4118144, “Design, Synthesis, and Testing of Potent, Selective Hepsin Inhibitors via Application of an Automated Closed-Loop Optimization Platform” (J Med Chem, 2018)
Calls of active or inactive are those of the source. The calls are words filed in the database; no cut-off is given here.

Key:
Serine protease hepsin [1] = target: T1, Serine protease hepsin (Homo sapiens, UniProt P05981, D161E/R162K); assay: Inhibition of recombinant C-terminal His10-tagged human Hepsin (R45 to […] residues) D161E/ R162K double mutant expressed in mouse NS0 cells using Boc-QRR-AMC as substrate after 15 mins by automated fluorescence assay
Method in brief: (§1)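 On-line assay integrated with the flow-synthesis platform: a 20 µL aliquot of each product solution captured automatically, HPLC-purified, then diluted and assayed.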

[2] = target: T2, Urokinase-type plasminogen activator (Homo sapiens, UniProt P00749); assay: Inhibition of recombinant C-terminal His10-tagged human uPA (M1 to L431 residues) expressed in mouse NS0 cells using Z-GGR-AMC as substrate after 15 mins by automated fluorescence assay; method in brief: as §1
Homo sapiens [3] = organism: Homo sapiens; assay: Selectivity ratio of IC50 for recombinant C-terminal His10-tagged human uPA (M1 to L431 residues) to IC50 for recombinant C-terminal His10-tagged human Hepsin (R45 to […] residues) D161E/ R162K double mutant by automated fluorescence assay
[4] = Chromatographic hydrophobicity index, log D of the compound at pH 7 by HPLC/UV analysis; type: physicochemical; settings: buffer
Serine protease hepsin [5] = target: T3, Serine protease hepsin (Homo sapiens, UniProt P05981); assay: Inhibition of doxycycline induced Hepsin in human MCF10A cells using Boc-QRR-AMC as substrate preincubated for 24 hrs followed by doxycycline induction for 24 hrs and subsequent addition of substrate by fluorescence assay; type: cell-based
T3 sequence (P05981 1-162 limits assumed): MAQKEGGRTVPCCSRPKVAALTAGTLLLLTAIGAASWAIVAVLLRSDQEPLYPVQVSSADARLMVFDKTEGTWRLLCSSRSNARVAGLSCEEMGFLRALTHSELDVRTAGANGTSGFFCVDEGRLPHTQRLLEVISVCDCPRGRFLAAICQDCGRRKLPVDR
T3 sequence (P05981 163-417 limits assumed): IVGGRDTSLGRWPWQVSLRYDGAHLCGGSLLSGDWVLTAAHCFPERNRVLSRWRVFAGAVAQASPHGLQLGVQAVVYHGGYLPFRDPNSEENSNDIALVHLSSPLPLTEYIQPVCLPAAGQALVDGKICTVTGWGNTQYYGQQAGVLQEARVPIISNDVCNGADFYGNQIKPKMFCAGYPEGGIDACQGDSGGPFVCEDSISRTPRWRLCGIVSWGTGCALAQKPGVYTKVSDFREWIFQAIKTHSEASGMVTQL

Serine protease hepsin [6] = target: T3, Serine protease hepsin; assay: Inhibition of doxycycline induced Hepsin in human MCF10A cells assessed as prevention in loss of HAI-1 level at 10 uM preincubated for 30 mins followed by doxycycline addition measured after 6 hrs by Immunoblot assay; type: cell-based
Method in brief: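 MCF10A-Indu20-hepsin cells (Dox-inducible hepsin) pretreated 30 min with compound or DMSO, then hepsin induced with 100 ng/mL doxycycline for 6 h; HAI-1 protein scored by immunoblot.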

Serine protease hepsin [7] = target: T3, Serine protease hepsin; assay: Inhibition of hepsin-mediated conversion of Pro-HGF into active form in human Hs578T cells assessed as decrease in MET phosphorylation at 1 to 10 uM preincubated for 30 mins followed by recombinant human pro-HGF addition measured after 30 mins by immunoblot method; type: cell-based
Method in brief: (§2)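 Hs578T or HCC1937 breast cells incubated with DMSO or inhibitor, then 50 ng/mL recombinant human Pro-HGF added; MET pathway activation (phospho-MET) assessed by immunoblotting.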

Serine protease hepsin [8] = target: T3, Serine protease hepsin; assay: Inhibition of doxycycline induced hepsin-mediated loss of desmosomal junctions in human MCF10A cells at 1 to 10 uM preincubated for 30 mins followed by doxycycline addition measured after 6 hrs by desmoglein 2 staining-based confocal immunofluorescence microscopic analysis; type: cell-based
Method in brief: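 MCF10A-Indu20-hepsin cells on coverslips pretreated 30 min with 1 or 10 µM compound or DMSO, then 100 ng/mL Dox for 6 h. Desmoglein 2 immunofluorescence: continuous pericellular staining scored positive, discontinuous or absent scored negative. Cells counted in 10 fields per treatment across three biological replicates; reported as percentages.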

Serine protease hepsin [9] = target: T3, Serine protease hepsin; assay: Inhibition of recombinant Hepsin (unknown origin)
[10] = target: T2, Urokinase-type plasminogen activator; assay: Inhibition of uPA (unknown origin)
Method in brief: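 uPA inhibition was run as an on-line biochemical assay integrated into the automated flow-synthesis platform. A 20 µL aliquot of each product solution was automatically captured, HPLC-purified, diluted and assayed. Some samples were instead screened manually, either from platform-synthesized material or from off-line synthesis. The read-out is IC50.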

Serine protease hepsin [11] = target: T3, Serine protease hepsin; assay: Inhibition of hepsin-mediated conversion of Pro-HGF into active form in human Hs578T cells assessed as decrease in MET phosphorylation at 100 nM preincubated for 30 mins followed by recombinant human pro-HGF addition measured after 30 mins by immunoblot method; type: cell-based; method in brief: as §2
Serine protease hepsin [12] = target: T3, Serine protease hepsin; assay: Inhibition of hepsin-mediated conversion of Pro-HGF into active form in human HCC1937 cells assessed as decrease in MET phosphorylation at 100 nM preincubated for 30 mins followed by recombinant human pro-HGF addition measured after 30 mins by immunoblot method; type: cell-based; method in brief: as §2
Serine protease hepsin [13] = target: T1, Serine protease hepsin; assay: Inhibition of recombinant C-terminal His10-tagged human Hepsin (R45 to […] residues) D161E/ R162K double mutant expressed in mouse NS0 cells using Boc-QRR-AMC as substrate after 15 mins by manual fluorescence assay
[14] = target: T2, Urokinase-type plasminogen activator; assay: Inhibition of recombinant C-terminal His10-tagged human uPA (M1 to L431 residues) expressed in mouse NS0 cells using Z-GGR-AMC as substrate after 15 mins by manual fluorescence assay
Homo sapiens [15] = organism: Homo sapiens; assay: Selectivity ratio of IC50 for recombinant C-terminal His10-tagged human uPA (M1 to L431 residues) to IC50 for recombinant C-terminal His10-tagged human Hepsin (R45 to […] residues) D161E/ R162K double mutant by manual fluorescence assay

Compound	IC50 (Serine protease hepsin [1])	IC50 [2]	Ratio IC50 (Homo sapiens [3])	chromatographic logD [4]	also measured
Cc1ccc(S(=O)(=O)NC(CC(C)C)C(=O)Nc2ccc(C(=N)N)cc2)cc1 (configuration not stated)	600 to 900 nM	11 to 20 µM	12 to 33	1.2	–
N=C(N)c1ccc(/C=C2\CCCC/C(=C\c3ccc(C(=N)N)cc3)C2=O)cc1	272 nM	0.484 µM	–	–	–
CC1CNc2c(cccc2S(=O)(=O)N[C@@H](CCCN=C(N)N)C(=O)N2CC[C@H](C)CC2C(=O)O)C1 (some centres not stated)	> 10000 nM	–	–	–	–
CCCCC(NS(=O)(=O)c1ccc(C)cc1)C(=O)Nc1ccc(C(=N)N)cc1F (configuration not stated)	900 nM	8 µM	9	1.4	–
CN(C)C(=O)N1CCN(C(=O)[C@@H](Cc2cccc(C(=N)N)c2)NS(=O)(=O)c2ccc3ccccc3c2)CC1	6550 nM	–	–	–	IC50 [10]: > 10 µM
Cc1ccc(C(=O)N[C@@H](C(=O)Nc2ccc(C(=N)N)cc2)C2CCCCC2)cc1	5000 nM	24.5 µM	5	1.7	–
C[C@@H](Oc1cc(-c2cnn(C3CCNCC3)c2)cnc1N)c1c(Cl)ccc(F)c1Cl	–	–	–	–	inhibition (Serine protease hepsin [11]): Active; inhibition (Serine protease hepsin [12]): Active
COC(=O)C(Cc1cccc(C(=N)N)c1)NC(=O)CNS(=O)(=O)c1ccc(C)cc1 (configuration not stated)	3140 nM	> 10 µM	–	–	–
N=C(N)c1ccc(NC(=O)[C@H](NS(=O)(=O)c2ccc(Cl)cc2)C2CCCCC2)cc1	100 nM	18 µM	180	1.5	–
Cc1ccc(S(=O)(=O)N[C@H](C(=O)Nc2ccc(C(=N)N)cc2)C2CCCCC2)cc1	–	–	–	1.3	IC50 (Serine protease hepsin [13]): 220 nM
CCCCC(NS(=O)(=O)c1ccc(C)cc1)C(=O)Nc1cccc(C(=N)N)c1 (configuration not stated)	73000 nM	19 µM	0.26	1.1	–
Cc1ccc(S(=O)(=O)NC(CC2CCCC2)C(=O)Nc2ccc(C(=N)N)cc2)cc1 (configuration not stated)	700 nM	16 µM	23	1.5	–
Cc1ccc(S(=O)(=O)N2CCCC2C(=O)Nc2ccc(C(=N)N)cc2)cc1 (configuration not stated)	1500 to 3000 nM	5.3 to 28 µM	3 to 9	0.5	–
N=C(N)c1cccc(C[C@H](NS(=O)(=O)c2ccc3ccccc3c2)C(=O)N2CCCC(C(=O)NCc3cccs3)C2)c1 (some centres not stated)	676 nM	2.43 µM	–	–	IC50 (Serine protease hepsin [13]): 330 nM; IC50 [14]: 6 µM; Ratio IC50 (Homo sapiens [15]): 18
N=C(N)c1ccc(C[C@@H](NC(=O)CNS(=O)(=O)c2ccc3ccccc3c2)C(=O)N2CCCCC2)cc1	4460 nM	–	–	–	–

Now from value to molecule, other results behind:

IC50 (Serine protease hepsin [1])	IC50 [2]	Ratio IC50 (Homo sapiens [3])	chromatographic logD [4]	Compound	also measured
3350 nM	0.285 µM	–	–	CCOC(=O)N1CCN(C(=O)[C@@H](Cc2cccc(C(=N)N)c2)NS(=O)(=O)c2c(C(C)C)cc(C(C)C)cc2C(C)C)CC1	IC50 (Serine protease hepsin [5]): 6.49 µM; inhibition (Serine protease hepsin [6]): inactive; inhibition (Serine protease hepsin [7]): Active; inhibition (Serine protease hepsin [8]): inactive; IC50 (Serine protease hepsin [9]): 3 µM
1100 nM	22 µM	20	1.2	N=C(N)c1ccc(NC(=O)[C@H](NS(=O)(=O)c2ccccc2)C2CCCCC2)cc1	–
500 to 900 nM	3 to 5 µM	3 to 10	1.2	CCCCC(NS(=O)(=O)c1ccc(C)cc1)C(=O)Nc1ccc(C(=N)N)cc1 (configuration not stated)	–
2000 nM	43 µM	22	1.5	Cc1ccc(NC(=O)N[C@@H](C(=O)Nc2ccc(C(=N)N)cc2)C2CCCCC2)cc1	–
11000 nM	68 µM	6	1.4	Cc1ccc(S(=O)(=O)NC(CC(=O)Nc2ccc(C(=N)N)cc2)C2CCCCC2)cc1 (configuration not stated)	–
6190 nM	–	–	–	COC(=O)N1CCN(C(=O)[C@H](Cc2cccc(C(=N)N)c2)NS(=O)(=O)c2ccc3ccccc3c2)CC1	–
860 nM	64 µM	74	0.4	Cc1ccc(S(=O)(=O)NC(C(=O)Nc2ccc(C(=N)N)cc2)C2CCCC2)cc1 (configuration not stated)	–
58000 nM	58 µM	1	–	CCCCC(NS(=O)(=O)c1ccc(C)cc1)C(=O)Nc1ccc(Br)cc1 (configuration not stated)	–
1400 nM	> 19 µM	> 13	0.4	Cc1ccc(S(=O)(=O)NC(C(=O)Nc2ccc(C(=N)N)cc2)C2CCOCC2)cc1 (configuration not stated)	–
5 nM	–	–	–	N=C(N)c1ccc2cc(OC(=O)c3ccc(N=C(N)N)cc3)ccc2c1 [NAFAMOSTAT]	–
3000 nM	1 µM	0.3	1.6	Cc1ccc(S(=O)(=O)NCC(Cc2ccccc2)C(=O)Nc2ccc(C(=N)N)cc2)cc1 (configuration not stated)	–
383 nM	–	–	–	CCOC(=O)c1ccc(OC(=O)CCCCCNC(=N)N)cc1 [GABEXATE]	–
> 19000 nM	24 µM	< 1	1.8	Cc1ccc(S(=O)(=O)N(C)C(CC(C)C)C(=O)Nc2ccc(C(=N)N)cc2)cc1 (configuration not stated)	–
1800 nM	7.2 µM	4	0.8	Cc1ccc(S(=O)(=O)NC(C(=O)Nc2ccc(C(=N)N)cc2)C(C)C)cc1 (configuration not stated)	–
680 nM	4.7 µM	7	1.7	N=C(N)c1ccc(NC(=O)[C@H](NS(=O)(=O)c2ccc(C(F)(F)F)cc2)C2CCCCC2)cc1	IC50 (Serine protease hepsin [13]): 850 nM; IC50 [14]: > 1950 µM; Ratio IC50 (Homo sapiens [15]): > 2300; IC50 (Serine protease hepsin [5]): 3.15 µM; inhibition (Serine protease hepsin [6]): inactive; inhibition (Serine protease hepsin [7]): Active
–	–	–	0.9	Cc1ccc(S(=O)(=O)NC(C(=O)Nc2ccc(C(=N)N)cc2)c2ccccc2)cc1 (configuration not stated)	IC50 (Serine protease hepsin [13]): 250 nM; IC50 [14]: 60 µM
> 10000 nM	–	–	–	N=C(N)NCCC[C@@H](NC(=O)c1ccc2ccccc2c1O)C(=O)N1CCC[C@@H]1C(N)=O	–
300 nM	12 µM	40	1.3	COc1ccc(S(=O)(=O)N[C@@H](C(=O)Nc2ccc(C(=N)N)cc2)C2CCCCC2)cc1	–
1130 nM	> 10 µM	–	–	Cc1ccc(S(=O)(=O)NC(CCc2ccccc2)C(=O)Nc2ccc(C(=N)N)cc2)cc1 (configuration not stated)	IC50 (Serine protease hepsin [13]): 870 nM; IC50 [14]: 26 µM; Ratio IC50 (Homo sapiens [15]): 30
